Article PMC7953034 (Journal of Pesticide Science, 2021)
Like-named read-outs stand apart in the source and are kept apart here.

Legend:
DmNobo [1] = biological target: T1, DmNobo (Drosophila melanogaster, UniProt Q7JYX0); experiment: Crystal structures of DmNobo complexed with inhibitors; settings: for # of bound molecules in the H-site: crystal structure of DmNobo complex; for Conformational change of Phe39: apo vs compound-bound; for GSH requirement for binding: crystals soaked with or without GSH; for GS-conjugation: observed in crystal structure with GSH
Procedure, shortened: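 DmNobo was expressed in E. coli BL21(DE3) from a pCold III construct and purified by GSH affinity and size-exclusion chromatography. Crystals were grown over 34% (v/v) PPG400, 80 mM Bis-Tris pH 6.4. They were soaked 2 days in 42.5% PPG400, 100 mM Bis-Tris pH 6.4 with 30 mM test compound, ±10 mM GSH, then flash-frozen. Synchrotron data were phased by molecular replacement using apo DmNobo. Contacts were defined as ≤4.0 Å.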

DmNobo [2] = biological target: T1, DmNobo; experiment: GST activity inhibition assay; assay type: biochemical
Procedure, shortened: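 Recombinant DmNobo from E. coli was used. Test compounds were serially diluted two-fold in DMSO (stock series from 2.5 mM down), then premixed with enzyme and GSH before 3,4-DNADCF was added. The final mix was 100 mM sodium phosphate pH 6.5, 25 ng·mL⁻¹ DmNobo, 1 mM GSH, 0.005% Tween 20 and 1 µM substrate. Fluorescence of the conjugate (ex 485/em 538 nm) was read every 30 s for 3 min. Relative activity was activity with/without compound; IC50 was taken from duplicate assays, with SD.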

DmNobo [3] = biological target: T1, DmNobo; settings: crystal structure PDB ID: 6KEP; cited from earlier work

T1 sequence (Q7JYX0 whole entry): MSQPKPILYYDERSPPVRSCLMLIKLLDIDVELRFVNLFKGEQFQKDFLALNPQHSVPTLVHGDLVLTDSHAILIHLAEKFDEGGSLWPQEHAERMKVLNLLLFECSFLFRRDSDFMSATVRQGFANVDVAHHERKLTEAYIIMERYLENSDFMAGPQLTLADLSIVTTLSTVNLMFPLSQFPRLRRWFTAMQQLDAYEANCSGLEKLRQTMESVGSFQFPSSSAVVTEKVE

## COc1cccc(C2=NC(C)(C)NC(c3cc(Br)ccc3O)C2)c1 (stereo not drawn) [TDP011, 4-bromo-2-[4-(3-methoxyphenyl)-2,2-dimethyl-5,6-dihydro-1H-pyrimidin-6-yl]phenol]
DmNobo [1]
  # of bound molecules in the H-site: 1
  GSH requirement for binding: GSH-dependent and YES
  GS-conjugation: YES
DmNobo [1]; crystal structure
  Conformational change of Phe39: YES
DmNobo [2]
  IC50: 6.72 ± 1.48 µM

## Cc1ccc(C(C)(C)C)cc1S(=O)(=O)Nc1ccccc1C(=O)O [TDP013, 2-(5-tert-butyl-2-methyl-benzenesulfonylamino)-benzoic acid]
DmNobo [1]; crystal structure
  Different conformations of the inhibitor in subunits A and B: YES
  Conformational change of Phe39: YES
DmNobo [1]
  # of bound molecules in the H-site: 1
DmNobo [2]
  IC50: 8.94 ± 1.65 µM

## C[C@]12CC[C@@H]3c4ccc(O)cc4CC[C@H]3[C@@H]1CC[C@@H]2O [17β-Estradiol, 17β-estradiol]
DmNobo [3]
  # of bound molecules in the H-site: 1

## Nc1ccc(N2CCc3sccc3C2)nc1 [TDP015, 6-(6,7-dihydrothieno[3,2-c]pyridin-5(4H)-yl)-3-pyridinamine]
DmNobo [1]
  # of bound molecules in the H-site: 2
  GSH requirement for binding: GSH-dependent and YES
  GS-conjugation: YES
DmNobo [1]; crystal structure
  Conformational change of Phe39: YES
DmNobo [2]
  IC50: 3.32 ± 0.81 µM

## O=C1CS(=O)(=O)N(Cc2ccc(F)cc2)c2ccsc21 [TDP012, 1-(4-fluorobenzyl)-1H-thieno[3,2-c][1,2]thiazin-4(3H)-one 2,2-dioxide]
DmNobo [1]
  # of bound molecules in the H-site: 1
  GSH requirement for binding: GSH-dependent and YES
  GS-conjugation: YES
DmNobo [1]; crystal structure
  Conformational change of Phe39: YES
DmNobo [2]
  IC50: 3.1 ± 0.77 µM

## CC1(C)CC(=O)CC(=O)C1 [TDP045, 5,5-dimethyl-1,3-cyclohexanedione]
DmNobo [1]
  # of bound molecules in the H-site: 1
  GS-conjugation: YES
DmNobo [2]
  IC50: > 1000 µM
DmNobo [2]; GSH-conjugation activity, 3,4-DNADCF
  inhibitory activity against DmNobo (in words): did not exhibit a strong inhibitory activity
